Residues, ends and D or L forms follow the SMILES beside them.
What was measured:
Type in all cases: cell-based
MCF-7 cells [1] = assay: MTT viability assay, MCF-7; details: read-out: IC50 MCF-7, 2 h peptide treatment, 6.25-200 μg mL^–1, n = 3
Outline: (§1)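 Cancer cells were cultured in supplemented RPMI-1640, seeded at 1×10^4 per well, adhered 12 h and synchronized 12 h in incomplete medium. Peptide was applied at 6.25–200 μg mL⁻¹ for 2 h, then MTT was added for 4 h, formazan dissolved in DMSO, and absorbance read at 575 nm; n = 3. Selectivity was taken as the IC₅₀ in MCF-12 cells, foreskin-derived primary fibroblasts or erythrocytes divided by the cancer-cell IC₅₀.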

MDA-MB-231 cells = assay: MTT viability assay, MDA-MB-231; details: read-out: IC50 MDA-MB-231, 2 h peptide treatment, 6.25-200 μg mL^–1, n = 3
Outline: as §1

MCF-7 cells [2] = assay: Wound-healing assay; details: substance alone (peptide at IC50), n = 12

SMILES	IC50 (MCF-7 cells [1]) [µM]	IC50 (MDA-MB-231 cells) [µM]	wound area reduced (MCF-7 cells [2]; MCF-7, 24 h after the wound)	wound area reduced (closure) (MCF-7 cells [2]; MCF-7, 48 h after the wound) [%]
N=C(N)NCCC[C@H](NC(=O)[C@H](Cc1c[nH]c2ccccc12)NC(=O)[C@H](CCC(N)=O)NC(=O)[C@H](Cc1c[nH]c2ccccc12)NC(=O)[C@H](CCCNC(=N)N)NC(=O)[C@H](Cc1c[nH]c2ccccc12)NC(=O)[C@H](CCC(N)=O)NC(=O)[C@H](Cc1c[nH]c2ccccc12)NC(=O)[C@H](CCCNC(=N)N)NC(=O)[C@@H](N)CCCNC(=N)N)C(N)=O [RR-1-R] (H-RRWQWRWQWR-NH2)	68	73		
N=C(N)NCCC[C@H](NC(=O)[C@H](CCCNC(=N)N)NC(=O)[C@H](Cc1c[nH]c2ccccc12)NC(=O)[C@H](CCC(N)=O)NC(=O)[C@H](Cc1c[nH]c2ccccc12)NC(=O)[C@H](CCCNC(=N)N)NC(=O)[C@H](Cc1c[nH]c2ccccc12)NC(=O)[C@H](CCC(N)=O)NC(=O)[C@H](Cc1c[nH]c2ccccc12)NC(=O)[C@H](CCCNC(=N)N)NC(=O)[C@@H](N)CCCNC(=N)N)C(N)=O [RR-1-RR] (H-RRWQWRWQWRR-NH2)	58	67		
C[C@]12CC[C@@H]3c4ccc(O)cc4CC[C@H]3[C@@H]1CC[C@@H]2O [estradiol]			about 20%	40
